Source: publication PMC3263826 (ACS medicinal chemistry letters, 2011)

Experiments:
human MAO B = biological target: T1, human MAO B (Homo sapiens, UniProt P27338); assay: Inhibition of purified recombinant human MAO B; assay type: biochemical; conditions: for inhibition pattern with MAO B: species not given
T1 sequence (P27338 1-520): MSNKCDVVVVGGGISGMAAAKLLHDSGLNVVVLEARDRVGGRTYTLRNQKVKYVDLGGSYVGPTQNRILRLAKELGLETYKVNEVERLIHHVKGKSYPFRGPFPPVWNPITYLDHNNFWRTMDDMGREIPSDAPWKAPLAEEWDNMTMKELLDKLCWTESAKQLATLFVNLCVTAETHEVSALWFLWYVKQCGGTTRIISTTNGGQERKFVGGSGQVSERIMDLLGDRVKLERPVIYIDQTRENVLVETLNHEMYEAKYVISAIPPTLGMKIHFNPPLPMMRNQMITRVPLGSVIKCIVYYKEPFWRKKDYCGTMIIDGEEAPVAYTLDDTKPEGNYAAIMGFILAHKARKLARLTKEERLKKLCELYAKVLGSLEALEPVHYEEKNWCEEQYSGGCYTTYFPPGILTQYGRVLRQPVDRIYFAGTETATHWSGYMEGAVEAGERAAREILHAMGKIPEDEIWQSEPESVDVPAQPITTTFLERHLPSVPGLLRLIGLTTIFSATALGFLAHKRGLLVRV

human MAO A = biological target: T2, human MAO A (Homo sapiens, UniProt P21397); assay: Inhibition of purified recombinant human MAO A; assay type: biochemical; conditions: for inhibition pattern with MAO A: species not given
T2 sequence (P21397 1-527): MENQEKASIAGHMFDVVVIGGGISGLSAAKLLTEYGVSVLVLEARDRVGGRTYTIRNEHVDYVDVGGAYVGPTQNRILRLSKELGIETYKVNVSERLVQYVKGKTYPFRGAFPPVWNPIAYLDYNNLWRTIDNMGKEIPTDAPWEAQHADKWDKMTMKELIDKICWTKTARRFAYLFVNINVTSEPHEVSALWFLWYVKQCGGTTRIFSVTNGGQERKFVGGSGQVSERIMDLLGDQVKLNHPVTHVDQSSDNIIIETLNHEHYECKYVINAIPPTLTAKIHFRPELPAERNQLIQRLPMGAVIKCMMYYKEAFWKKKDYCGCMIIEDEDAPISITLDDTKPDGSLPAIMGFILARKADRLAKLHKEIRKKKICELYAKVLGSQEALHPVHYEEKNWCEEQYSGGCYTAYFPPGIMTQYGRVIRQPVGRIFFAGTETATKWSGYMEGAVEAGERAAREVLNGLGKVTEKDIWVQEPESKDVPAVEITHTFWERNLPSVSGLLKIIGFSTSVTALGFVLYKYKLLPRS

[1] = cited from earlier work
rat MAO A = biological target: T3, rat MAO A (Rattus norvegicus, UniProt P21396); assay: Inhibition of purified recombinant rat MAO A; assay type: biochemical; conditions: accessible concentration range (~100 μM)
T3 sequence (P21396 1-526): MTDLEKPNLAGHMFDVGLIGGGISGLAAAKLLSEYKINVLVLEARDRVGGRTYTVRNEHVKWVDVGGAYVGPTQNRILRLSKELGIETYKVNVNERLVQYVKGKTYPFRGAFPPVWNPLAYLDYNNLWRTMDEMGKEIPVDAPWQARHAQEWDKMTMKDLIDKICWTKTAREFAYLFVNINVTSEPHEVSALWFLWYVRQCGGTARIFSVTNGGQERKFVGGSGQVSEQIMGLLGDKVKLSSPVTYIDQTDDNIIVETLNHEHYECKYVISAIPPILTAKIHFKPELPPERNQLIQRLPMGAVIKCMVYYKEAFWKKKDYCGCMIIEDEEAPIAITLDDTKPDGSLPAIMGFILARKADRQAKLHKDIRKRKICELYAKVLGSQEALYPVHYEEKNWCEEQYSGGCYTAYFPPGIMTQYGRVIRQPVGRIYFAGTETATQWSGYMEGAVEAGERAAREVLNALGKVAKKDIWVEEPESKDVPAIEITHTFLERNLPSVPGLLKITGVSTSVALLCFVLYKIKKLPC

[2] = test system: MPTP-mouse model for Parkinson's disease; conditions: cited from earlier work
[3] = biological target: human histone demethylase LSD1 (Homo sapiens, UniProt O60341); assay: Inhibition of human histone demethylase LSD1; assay type: biochemical; conditions: concentrations up to 100 μM
Method in brief: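 Enzyme is recombinant human LSD1 purified as a complex with CoREST. Test compound was assayed at concentrations up to 100 μM.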

Structure (SMILES)	inhibition pattern with MAO B (human MAO B)	inhibitory activity against human MAO A (human MAO A; accessible concentration range (~100 μM))	brain (therapeutic neuroprotective) concentration ([1]; monkey, in vivo)	plasma concentration ([1]; monkeys with induced symptoms characteristic of Parkinson's disease)	inhibitory activity against rat MAO A (rat MAO A)	neuroprotection in MPTP-mouse model [2]	inhibition of LSD1 [3]	substrate of MAO B (human MAO B; time course of hours)	inhibition pattern with MAO A (human MAO A)	substrate of MAO A (human MAO A; time course of hours)
CCc1ccc(CCOc2ccc(CC3SC(=O)NC3=O)cc2)nc1 (centres unmarked) [Pioglitazone, pioglitazone]	competitively	does not exhibit any inhibitory activity	~ 0.14 μM	~ 4.9 μM	does not exhibit any inhibitory activity	effective neuroprotectant	No inhibition			
CN(CCOc1ccc(CC2SC(=O)NC2=O)cc1)c1ccccn1 (centres unmarked) [Rosiglitazone, rosiglitazone]	competitively						No inhibition	very slow substrate	competitively	very slow substrate
Cc1c(C)c2c(c(C)c1O)CCC(C)(COc1ccc(CC3SC(=O)NC3=O)cc1)O2 (centres unmarked) [Troglitazone, troglitazone]	non-competitive								non-competitive	
